Assay [1] deals with T1, 3',5'-cyclic-AMP phosphodiesterase 4D (Homo sapiens, UniProt Q08499). The assay can be described thus: Inhibition of human PDE4D.
The target in assay [2] is T1, 3',5'-cyclic-AMP phosphodiesterase 4D. The assay can be described thus: Inhibition of human PDE4D in U937 cells assessed as cAMP level at 10 uM relative to control. To be noted: U-937. It counts as cell-based. More on the design: scale not given: the % may be the effect or the level left. The procedure, abridged:
(§1)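 cAMP content of U937 cells was measured after compound exposure and reported as a percentage of the untreated control level. Separately, an EC50 was derived for cAMP accumulation in the same cells.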
For orientation: Changes in cAMP serve as a functional read-out for many G protein-coupled receptors.

For assay [3] the target is unchanged. The experiment in a line: Inhibition of human PDE4D in U937 cells assessed as cAMP level at 20 uM relative to control. Format: cell-based. Also on record: scale not given: the % may be the effect or the level left. To be noted: U-937. The procedure, abridged: as §1
A short description of assay [4]: Inhibition of PDE7.
A short description of assay [5]: Inhibition of PDE3.
The target of assay [6] is cGMP-specific 3',5'-cyclic phosphodiesterase (Homo sapiens, UniProt O76074). The experiment in a line: Inhibition of PDE5.
A short description of assay [7]: Inhibition of PDE4.
Assay [8] relates to Mus musculus. The assay can be described thus: Inhibition of ovalbumin-induced eosinophil peroxidase activity in mouse bronchoalveolar lavage fluid at 30 mg/kg measured after 62 hrs of ovalbumin challenge relative to control. To be noted: Lung. It counts as functional. The procedure, abridged: (§2)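 Mice received an ovalbumin inhalation challenge, with compounds given in 0.5% CMC vehicle. Bronchoalveolar lavage fluid was collected 62 h after OVA inhalation, and eosinophil peroxidase activity was measured as a marker of eosinophil infiltration. Data are mean ± SD, n = 9–10 per group, compared with the vehicle group.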

In assay [9] the test system is Mus musculus. The experiment in a line: Inhibition of ovalbumin-induced airway hyperresponsiveness in mouse at 30 mg/kg measured after 48 hrs of ovalbumin challenge. Format: functional, organism-based. Also on record: dose 30 mg/kg.
Assay [10] concerns Mus musculus. The assay can be described thus: Inhibition of ovalbumin-induced airway hyperresponsiveness in mouse at 100 mg/kg measured after 48 hrs of ovalbumin challenge. Format: functional, organism-based. Also on record: dose 100 mg/kg.
The subject of assay [11] is Mus musculus. The experiment in a line: Inhibition of ovalbumin-induced eosinophil peroxidase activity in mouse bronchoalveolar lavage fluid at 100 mg/kg measured after 62 hrs of ovalbumin challenge relative to control. To be noted: Lung. It counts as functional. The procedure, abridged:
as §2

Assay [12] deals with T1, 3',5'-cyclic-AMP phosphodiesterase 4D. The experiment in a line: Inhibition of human PDE4D in U937 cells assessed as cAMP accumulation. Format: cell-based, U-937. A digest of the protocol:
as §1

Results on 51 molecules are retold here after ChEMBL document CHEMBL1159102, “Design, synthesis, and evaluation of 2-aryl-7-(3',4'-dialkoxyphenyl)-pyrazolo[1,5-a]pyrimidines as novel PDE-4 inhibitors” (Bioorg Med Chem Lett, 2010).

By IC50 is commonly meant the point on the concentration scale where inhibition reaches its midpoint. As usually defined, the inhibition in vivo is the relative decrease from the control value, in per cent. One may read the EC50 as the midpoint of the concentration-response curve.

Molecules are shown by their SMILES. The source made the active and inactive calls. The calls are words filed in the database; no cut-off is given here. Bounds are passed on as bounds.

T1 sequence (Q08499 whole entry): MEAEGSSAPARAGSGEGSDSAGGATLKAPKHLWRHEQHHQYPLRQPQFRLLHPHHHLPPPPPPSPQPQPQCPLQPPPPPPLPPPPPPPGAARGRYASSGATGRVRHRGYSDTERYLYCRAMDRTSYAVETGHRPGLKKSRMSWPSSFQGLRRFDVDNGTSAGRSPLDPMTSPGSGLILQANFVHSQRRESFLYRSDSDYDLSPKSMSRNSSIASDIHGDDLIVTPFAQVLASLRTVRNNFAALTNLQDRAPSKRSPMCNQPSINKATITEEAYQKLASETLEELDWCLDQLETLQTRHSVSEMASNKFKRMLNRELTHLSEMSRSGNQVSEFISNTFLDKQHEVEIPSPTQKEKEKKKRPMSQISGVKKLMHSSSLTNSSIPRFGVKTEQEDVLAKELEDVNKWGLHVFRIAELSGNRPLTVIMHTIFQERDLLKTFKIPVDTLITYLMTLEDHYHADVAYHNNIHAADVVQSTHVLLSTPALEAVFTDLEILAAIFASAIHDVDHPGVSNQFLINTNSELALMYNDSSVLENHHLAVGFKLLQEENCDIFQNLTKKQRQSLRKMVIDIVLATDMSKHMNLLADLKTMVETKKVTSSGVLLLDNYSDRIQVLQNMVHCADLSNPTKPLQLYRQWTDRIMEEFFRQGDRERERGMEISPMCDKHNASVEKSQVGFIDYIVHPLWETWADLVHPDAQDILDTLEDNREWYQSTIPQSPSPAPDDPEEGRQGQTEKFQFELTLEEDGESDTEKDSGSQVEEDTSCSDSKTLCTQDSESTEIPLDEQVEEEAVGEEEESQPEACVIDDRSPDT

`COC(=O)c1cccc(-c2cc3nccc(-c4ccc(OC(F)F)c(OCC5CC5)c4)n3n2)c1`: half-maximal inhibition in assay [1] (IC50) was put at 37 nM.
Still for that read-out and setting: the value for `CC(C)Oc1cccc(-c2cc3nccc(-c4ccc(OC(F)F)c(OCC5CC5)c4)n3n2)c1` was 46 nM; that for `FC(F)Oc1ccc(-c2ccnc3cc(-c4cc(Cl)cc(Cl)c4)nn23)cc1OCC1CC1` was 100 nM; that for `COc1ccc(-c2cc3nccc(-c4ccc(OC)c(OC5CCCC5)c4)n3n2)cc1` was 60 nM.
On the same count and under the same terms, in the case of `CC(=O)Oc1cccc(-c2cc3nccc(-c4ccc(OC(F)F)c(OCC5CC5)c4)n3n2)c1` it was 18 nM; in that of `CCN(CC)C(=O)c1cccc(-c2cc3nccc(-c4ccc(OC(F)F)c(OCC5CC5)c4)n3n2)c1`, 67 nM.
The same measure, in the same setting: in the case of `O=C(O)c1cccc(-c2cc3nccc(-c4ccc(OC(F)F)c(OCC5CC5)c4)n3n2)c1` it was 9 nM.
In assay [1], `CCNC(=O)c1cccc(-c2cc3nccc(-c4ccc(OC(F)F)c(OCC5CC5)c4)n3n2)c1` came in with an IC50 of 28 nM.
Still for that read-out and setting: the value for `CC(C)OC(=O)c1cccc(-c2cc3nccc(-c4ccc(OC(F)F)c(OCC5CC5)c4)n3n2)c1` was 40 nM.
As for `FC(F)Oc1ccc(-c2ccnc3cc(-c4cccc(Br)c4)nn23)cc1OCC1CC1`, in [1], it took 13 nM to reach half-maximal inhibition (IC50). In addition, in assay [2], the Activity worked out at 57.1%.
In [1], `COc1ccc(-c2ccnc3cc(-c4ccccc4)nn23)cc1OC1CCCC1` yielded an IC50 of 70 nM.
For the molecule `COc1ccc(-c2ccnc3cc(-c4ccc(Cl)cc4)nn23)cc1OC1CCCC1`, the IC50 in assay [1] was determined as 90 nM.
On the same count and under the same terms, the value for `COc1ccc(-c2ccnc3cc(-c4ccccc4Br)nn23)cc1OC1CCCC1` was 140 nM.
The molecule `COc1ccc(-c2ccnc3cc(-c4cccc(Br)c4)nn23)cc1OC1CCCC1` registered an IC50 in assay [1] of 30 nM. Moreover, in [3], the Activity turned out to be 11.4%.
`COCCOC(=O)c1cccc(-c2cc3nccc(-c4ccc(OC(F)F)c(OCC5CC5)c4)n3n2)c1`: in [1], the IC50 amounted to 160 nM.
Molecule `COc1ccc(-c2ccnc3cc(-c4cccc(Cl)c4)nn23)cc1OC1CCCC1` gave an IC50 in assay [1] of 20 nM. Also, in assay [3], the Activity stood at 19.7%.
As for `CN(C)c1cccc(-c2cc3nccc(-c4ccc(OC(F)F)c(OCC5CC5)c4)n3n2)c1`, in assay [1], the IC50 amounted to 120 nM.
Still for that read-out and setting: in the case of `N#CNc1cccc(-c2cc3nccc(-c4ccc(OC(F)F)c(OCC5CC5)c4)n3n2)c1` it was 40 nM.
Consider `FC(F)Oc1ccc(-c2ccnc3cc(-c4cccc(I)c4)nn23)cc1OCC1CC1`, for which the IC50 was 6 nM in [1], more than 5000 nM in assay [4], 2000 nM in assay [5] and more than 5000 nM in assay [6]. Besides, in [2], the Activity worked out at 19.8%.
Consider `COc1ccc(-c2ccnc3cc(-c4ccccc4OC)nn23)cc1OC1CCCC1`, for which the IC50 in assay [1] stood at 70 nM.
Still for that read-out and setting: the value for `FC(F)Oc1ccc(-c2ccnc3cc(-c4cccc(Cl)c4)nn23)cc1OCC1CC1` was 36 nM.
On to `CN(C)C(=O)c1cccc(-c2cc3nccc(-c4ccc(OC(F)F)c(OCC5CC5)c4)n3n2)c1`, for which the IC50 in assay [1] is 23 nM.
Consider `O=C(c1cccc(-c2cc3nccc(-c4ccc(OC(F)F)c(OCC5CC5)c4)n3n2)c1)N1CCCCC1`, for which half-maximal inhibition in assay [1] (IC50) required 65 nM.
Turning to `CN(CCN)c1cccc(-c2cc3nccc(-c4ccc(OC(F)F)c(OCC5CC5)c4)n3n2)c1`, the IC50 in assay [1] amounted to 47 nM.
With `FC(F)Oc1ccc(-c2ccnc3cc(-c4cccc(-n5cnnn5)c4)nn23)cc1OCC1CC1`, in [1], 44 nM corresponded to half-maximal inhibition (IC50).
On the same count and under the same terms, in the case of `FC(F)Oc1ccc(-c2ccnc3cc(-c4cc(Cl)ccc4Cl)nn23)cc1OCC1CC1` it was 200 nM; in that of `FC(F)Oc1ccc(-c2ccnc3cc(-c4cccc(C(F)F)c4)nn23)cc1OCC1CC1`, 39 nM; in that of `N#CCCNc1cccc(-c2cc3nccc(-c4ccc(OC(F)F)c(OCC5CC5)c4)n3n2)c1`, 83 nM.
With `COc1ccc(-c2cc3nccc(-c4ccc(OC(F)F)c(OCC5CC5)c4)n3n2)cc1OC`, in assay [1], 25 nM corresponded to half-maximal inhibition (IC50).
Molecule `FC(F)Oc1ccc(-c2ccnc3cc(-c4cccc(C(F)(F)F)c4)nn23)cc1OCC1CC1` came in with an IC50 in assay [1] of 190 nM.
Take `FC(F)Oc1ccc(-c2ccnc3cc(-c4cccnc4)nn23)cc1OCC1CC1`: the IC50 in assay [1] was 27 nM; in assay [4] it was 3000 nM; in [7], 9 nM; in [5], more than 5000 nM; in assay [6], 3500 nM.
Turning to `COc1cc(OC)cc(-c2cc3nccc(-c4ccc(OC(F)F)c(OCC5CC5)c4)n3n2)c1`, the IC50 in [1] came to 29 nM.
In [1], `FC(F)Oc1ccc(-c2ccnc3cc(-c4ccccc4)nn23)cc1OCC1CC1` yielded an IC50 of 130 nM.
The same measure, in the same setting: in the case of `NC(=O)Nc1cccc(-c2cc3nccc(-c4ccc(OC(F)F)c(OCC5CC5)c4)n3n2)c1` it was 150 nM.
On to `CCOc1cccc(-c2cc3nccc(-c4ccc(OC(F)F)c(OCC5CC5)c4)n3n2)c1`, for which inhibition in assay [1] was half-maximal at 48 nM (IC50).
Take `O=C(Nc1c(Cl)cncc1Cl)c1ccc(OC(F)F)c(OCC2CC2)c1` [ROFLUMILAST]: at 30 mg/kg the inhibition in vivo in [8] was 50%. Also, in assay [9], the inhibition entry is “Active”.
Molecule `CC(C)(C)OC(=O)N1CCN(c2cccc(-c3cc4nccc(-c5ccc(OC(F)F)c(OCC6CC6)c5)n4n3)c2)CC1` registered an IC50 in assay [1] of 54 nM.
`C=CCOc1cccc(-c2cc3nccc(-c4ccc(OC(F)F)c(OCC5CC5)c4)n3n2)c1` registered an IC50 in assay [1] of 32 nM.
On the same count and under the same terms, the value for `COc1ccc(-c2ccnc3cc(-c4cc(Cl)ccc4Cl)nn23)cc1OC1CCCC1` was 30 nM.
`COc1cccc(-c2cc3nccc(-c4ccc(OC(F)F)c(OCC5CC5)c4)n3n2)c1` displayed an IC50 in assay [1] of 30 nM. Moreover, in assay [2], the Activity came to 44.4%.
In assay [1], `COc1ccc(-c2cc3nccc(-c4ccc(OC(F)F)c(OCC5CC5)c4)n3n2)cc1O` gave an IC50 of 32 nM.
On the same count and under the same terms, in the case of `Fc1cccc(-c2cc3nccc(-c4ccc(OC(F)F)c(OCC5CC5)c4)n3n2)c1` it was 100 nM.
Turning to `[O-][n+]1cccc(-c2cc3nccc(-c4ccc(OC(F)F)c(OCC5CC5)c4)n3n2)c1`, in assay [10], the inhibition entry was “Active”. Also, at 100 mg/kg the inhibition in vivo in assay [11] was 50%. Moreover, the IC50 is 42 nM in [1]; more than 5000 nM in assay [4]; 26 nM in assay [7]; more than 5000 nM in assay [5]; more than 5000 nM in [6]. The EC50 in assay [12] came to 1610 nM.
Regarding `COc1ccc(-c2ccnc3cc(-c4ccc(Br)cc4)nn23)cc1OC1CCCC1`, the IC50 in assay [1] was 130 nM.
With `CC(C)(C)NC(=O)c1cccc(-c2cc3nccc(-c4ccc(OC(F)F)c(OCC5CC5)c4)n3n2)c1`, half-maximal inhibition in assay [1] (IC50) was put at 44 nM.
Regarding `FC(F)Oc1ccc(-c2ccnc3cc(-c4cccc(N5CCCCC5)c4)nn23)cc1OCC1CC1`, the IC50 in [1] came to 100 nM.
The molecule `CS(=O)(=O)CNc1cccc(-c2cc3nccc(-c4ccc(OC(F)F)c(OCC5CC5)c4)n3n2)c1` came in with an IC50 in [1] of 32 nM.
Molecule `COc1cccc(-c2cc3nccc(-c4ccc(OC)c(OC5CCCC5)c4)n3n2)c1` gave an IC50 in assay [1] of 40 nM. For the same molecule, the Activity in assay [3] worked out at 20.1%.
In [1], `Oc1cccc(-c2cc3nccc(-c4ccc(OC(F)F)c(OCC5CC5)c4)n3n2)c1` had an IC50 of 21 nM.
Same read-out and setting: the value for `CNc1cccc(-c2cc3nccc(-c4ccc(OC(F)F)c(OCC5CC5)c4)n3n2)c1` was 40 nM.
On the same count and under the same terms, the value for `Nc1cccc(-c2cc3nccc(-c4ccc(OC(F)F)c(OCC5CC5)c4)n3n2)c1` was 46 nM.
